ATG4B inh – ATG4B (human) cysteine protease inhibition. 340,000 compounds, 0.51% hits. inhibition, % at 8.33 µM. Q9Y4P1. ATG4B cleavage of LC3-PLA2, NBD-HPC fluorescence, 1 h; in the data active means inhibition above about 40%
HKDC1 inhibitor – inhibitors of human hexokinase HKDC1; Q2TB90; recombinant HKDC1, G6PDH/diaphorase resazurin coupled fluorescence; inhibition, % at 20 µM; 340,000 compounds, 0.16% hits; AID 493160;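 active means inhibition above about 35% when tested at 20 µM, limit read from the data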;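 further: plate controls were DMSO wells with enzyme for no effect and DMSO wells lacking enzyme for full effect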
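Material: recombinant HKDC1 hexokinase; Amount: HKDC1 at 5 µg/mL; Medium: Tris pH 8.0 buffer with MgCl2, Tween-20, BSA, BME; Schedule: 90 min reaction incubation at room temperature, dark; Technique: coupled resazurin fluorescence, excitation 525 nm, emission 613 nm.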
CTSL1 counter – counter-screen for PFM18AAP inhibitors: inhibitors of F. hepatica cathepsin L1; recombinant F. hepatica cathepsin L1, Z-Leu-Arg-MCA fluorescence; 300,000 compounds, 0.49% hits; inhibition, % at 5.96 µM; AID 1906;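 active means inhibition above the mean of all tested compounds plus 3 SD, set per screening campaign, cut at about 17% in these data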;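 further: 0% = plate median of test compound wells and 100% = 1 µM Z-Phe-Ala-diazomethylketone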
Diaphorase act – counter-screen for diaphorase-based assays: diaphorase activators and chemical reducers. Diaphorase/resazurin coupled assay, resorufin fluorescence, 16 min; hits give high values; 1 = vehicle wells, 0 = NADH-free wells. activation factor at 20 µM. 190,000 compounds, 0.005% hits. AID 1229;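 active means diaphorase activity raised at least twofold by the compound at 20 µM; inactive means activation factor below 2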
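System – purified diaphorase enzyme from Clostridium kluyveri · Input – enzyme 0.07 U/mL final · Also added – final NADH 0.114 mM, resazurin 0.1 mM · Measured by – fluorescence of resorufin, 544 nm excitation, 590 nm emission · Timing – 16 min enzyme reaction, ambient temperature · Measure – resorufin increase flagging diaphorase activators or reducers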
Diaphorase inh – diaphorase inhibition or chemical oxidation counter-screen; 190,000 compounds, 0.69% hits; AID 1217; inhibition, % at 20 µM; diaphorase resazurin-to-resorufin fluorescence, NADH, 16 min; bacterial (C. kluyveri) enzyme, not human;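 active means primary screen inhibition at 20 µM above a set limit, cut at about 50% in these data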;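 further: plate controls were DMSO with full reaction for no effect and wells lacking NADH for full effect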
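Assay system – diaphorase enzyme from Clostridium kluyveri · Amount – diaphorase 0.14 U/mL (working solution) · Times – reaction incubation of 16 min at room temperature · Controls – No-NADH positive control and DMSO neutral control · Signal – resorufin fluorescence 544/590 nm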
ATG4B confirm – ATG4B (human) inhibition, single-dose confirmed; shares compounds with ATG4B inh; ATG4B protease fluorescent substrate cleavage assay; inhibition, % at 8.33 µM; 320 compounds, 92% hits; AID 504757; in the data active means inhibition above about 39%
PLA2 counter – inhibits human PLA2, flagging false ATG4B inhibitors | shares compounds with ATG4B inh | purified PLA2, NBD-C6-HPC fluorescence, 45 min | inhibition, % at 8.33 µM | 1,600 compounds, 66% hits; in the data active means inhibition above about 50%
Target sequence (P04054 whole entry, looked up): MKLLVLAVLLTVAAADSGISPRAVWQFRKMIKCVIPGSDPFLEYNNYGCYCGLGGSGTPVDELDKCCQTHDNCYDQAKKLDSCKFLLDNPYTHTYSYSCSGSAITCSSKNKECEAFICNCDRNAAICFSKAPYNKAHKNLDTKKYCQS
* hit, by the source's call; / = no result given. An excerpt weighted towards active compounds, which were near 1.4% of everything screened.

SMILES	ATG4B inh	HKDC1 inhibitor	CTSL1 counter	Diaphorase act	Diaphorase inh	PLA2 counter	others
c1ccc(-c2nc(NCc3cccnc3)c3ccccc3n2)cc1	14	2	2	1	-4	/
Oc1ccc(/C=N/N(Cc2ccccc2)c2ccccc2)c(O)c1O	56*	19	/	0.1	87*	75*
Cc1cccc(-n2c(CCc3ccccc3)nnc2SCC(=O)c2ccccc2)c1	72*	7	3	0.9	8	75*
Clc1cccc(Cl)c1CSc1nnc(-c2sccc2-n2cccc2)o1	53*	-1	2	0.9	7	65*
O=[N+]([O-])c1ccc(CN2CCN(c3nc4ccccc4s3)CC2)cc1	3	-4	2	/	/	/
Cc1ccc(C)c(C(=O)COC(=O)c2n[nH]c3ccccc23)c1	-4	-1	/	/	/	/
COc1ccc(C(CC(=O)NCc2ccccc2)C(C)C)cc1 (stereo not given)	46*	0	0	/	/	44	ATG4B confirm=59*
O=C(Cc1c(F)cccc1Cl)NNC(=O)c1ccccc1Cl	-10	-8	/	/	/	/
CN(c1ccccc1)c1ccc(/C=C(\CCC(=O)O)c2nc3ccccc3s2)cc1[N+](=O)[O-]	46*	20	6	0.7	30	41	ATG4B confirm=70*
CC(=O)OC1CCC2(C)C(CCC3C2CC(=O)C2(C)C3CC(C3CCCC3=O)C2C(C)=O)C1 (stereo not given)	1	5	/	/	/	/
COc1ccc(S(=O)(=O)N(Cc2ccco2)Cc2cc3ccccc3[nH]c2=O)cc1	3	-4	2	/	/	/
Fc1ccc2[nH]c3c(NCc4ccccc4)ncnc3c2c1	50*	1	8	/	/	65*
CCOc1ccc(C2=NNC(c3cccnc3)=Nc3ccc(OC)cc32)cc1	21	1	-1	0.9	8	/
COc1ccc(/C=N/Nc2cc(N(C)C)nc(N(C)C)n2)cc1	-2	6	0	0.7	33	/
COC(=O)/C=C1\SC(=Nc2ccc(Cl)c(Cl)c2)NC1=O	79*	6	-3	0.9	13	28	ATG4B confirm=79*
COc1ccccc1C(CCN(Cc1cccs1)C(C)=O)c1ccco1 (stereo not given)	14	8	3	0.9	12	/
CCc1ccc(CN2CCC(C(=O)Nc3ccc(Oc4ccccc4)nc3)CC2)o1	-3	-3	-2	/	/	/
O=C1CC(c2ccccc2Cl)CC(O)=C1C=Nc1ccccc1 (stereo not given)	53*	4	-2	0.8	18	53*
COc1ccc(OC)c(-c2csc(N(Cc3ccco3)C(=O)c3cccs3)n2)c1	57*	-2	3	1.1	-8	72*
COc1ccccc1CCNC(C)CCc1ccc(O)cc1 (stereo not given)	-2	-1	6	/	/	/
O=C(COC(=O)Cc1ccsc1)Nc1ccc(Br)cc1F	-11	-4	/	/	/	/
O=S(=O)(c1ccccc1)N1CCN(c2cccc(Cl)c2)CC1	51*	-2	-2	/	/	61*
O=C(NC(=S)Nc1ccc(Cc2ccncc2)cc1)c1ccccc1F	52*	0	3	1	-4	56*
Nc1nnc(Cc2ccc(Cl)cc2Cl)s1	71*	-3	0	0.9	15	76*
Clc1ccc2c(N/N=C/c3ccccc3Br)ccnc2c1	48*	-8	0	1.1	-10	27	ATG4B confirm=56*
Nc1nonc1-c1nc2ccccc2n1CC(=O)O	-6	-4	4	0.9	8	/
S=C(Nc1ccc(Cl)cc1Cl)Nc1ccccc1Oc1ccccc1	72*	0	2	0.9	6	79*
O=C(NCC1CCN(Cc2ccccc2F)CC1)Nc1cccc(Br)c1	-5	0	-1	/	/	/
CCOc1cc(C(N)=O)cc(Cl)c1OCc1ccccc1	49*	-1	-1	0.8	20	71*
CC(Oc1ccc(Br)cc1Br)C(=O)Nc1cccnc1Cl (stereo not given)	9	4	/	/	/	/

Screening results (PubChem BioAssay)
